Test results taken from ChEMBL document CHEMBL1123985, “Oral absorption of cephalosporin antibiotics. 1. Synthesis, biological properties, and oral bioavailability of 7-(arylacetamido)-3-chloro cephalosporins in animals” (J Med Chem, 1988).
≈ marks a conversion by molar mass, not a printed value.

Assays:
Streptococcus pneumoniae [1] = assay: Minimum inhibitory concentration against park strain of Streptococcus pneumoniae
Staphylococcus aureus [2] = assay: Minimum inhibitory concentration against V41 strain of Staphylococcus aureus; assay type: functional
Staphylococcus aureus [3] = assay: Minimum inhibitory concentration against X1.1 strain of Staphylococcus aureus; assay type: functional
Klebsiella aerogenes = assay: Minimum inhibitory concentration against EB17 strain of Enterobacter aerogenes; assay type: functional
Streptococcus pneumoniae [4] = assay: Minimum inhibitory concentration against Park strain of Streptococcus pneumoniae; assay type: functional
Klebsiella pneumoniae = assay: Minimum inhibitory concentration against X68 strain of Klebsiella pneumoniae; assay type: functional
Staphylococcus aureus [5] = assay: Minimum inhibitory concentration against S13E strain of Staphylococcus aureus; assay type: functional
Mus musculus [6] = assay: Efficacy against mouse infected ip with C203 strain of Streptococcus pyogenes, administered po to 19-21-g random sex ICR mice at 1 hr and 5 hr; assay type: functional
Outline: (§1)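 ICR mice, random sex, 19-21 g, challenged ip with 50-500 LC50 from a frozen organism pool; compound given sc or po at 1 and 5 h after challenge, five 2-fold dose levels, eight mice per level; ED50 derived.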

[7] = system: Staphylococcus epidermidis; assay: Minimum inhibitory concentration against Epil strain of Staphylococcus epidermidis; assay type: functional
Mus musculus [8] = assay: Efficacy against mouse infected ip with C203 strain of Streptococcus pyogenes, administered sc to 19-21-g random sex ICR mice at 1 hr and 5 hr; assay type: functional
Outline: as §1

[9] = system: Staphylococcus epidermidis; assay: Minimum inhibitory concentration against 222 strain of Staphylococcus epidermidis; assay type: functional
Staphylococcus aureus [10] = assay: Minimum inhibitory concentration against 3055 strain of Staphylococcus aureus
[11] = Minimum inhibitory concentration against sens CL strain of Haemophilus influenzae; assay type: functional
[12] = Minimum inhibitory concentration against N9 strain of Shigella sonnei; assay type: functional
Mus musculus [13] = assay: Efficacy against mouse infected ip with park strain of Streptococcus pneumoniae administered po to 19-21-g random sex ICR mice at 1 hr and 5 hr; assay type: functional
Outline: as §1

Streptococcus pyogenes [14] = assay: Minimum inhibitory concentration against C203 strain of Streptococcus pyogenes
[15] = Oral bioavailability in mouse; assay type: ADME, organism-based; details: in vivo
Outline: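 Male Cox mice given water and liquid diet overnight; 20 mg/kg in saline (2 mg/mL) sc or orally; urine from collection cages plus bladder contents over 2 h; activity by agar well assay with Bacillus subtilis ATCC 6633. Bioavailability from percent dose excreted in urine after oral vs parenteral dosing.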

Mus musculus [16] = assay: Efficacy against mouse infected ip with 3055 strain of Staphylococcus aureus, administered po to 19-21-g random sex ICR mice at 1 hr and 5 hr; assay type: functional
Outline: as §1

Escherichia coli = assay: Minimum inhibitory concentration against EC14 strain Escherichia coli; assay type: functional
Mus musculus [17] = assay: Efficacy against mouse infected ip with 3055 strain of Staphylococcus aureus, administered sc to 19-21-g random sex ICR mice at 1 hr and 5 hr; assay type: functional
Outline: as §1

Salmonella = assay: Minimum inhibitory concentration against X514 strain of Salmonella; assay type: functional
Streptococcus pyogenes [18] = assay: Minimum inhibitory concentration against Streptococcus pyogenes C203; assay type: functional
[19] = Minimum inhibitory concentration against res 76 strain of Haemophilus influenzae; assay type: functional
Mus musculus [20] = assay: Efficacy against mouse infected ip with park strain of Streptococcus pneumoniae administered sc to 19-21-g random sex ICR mice at 1 hr and 5 hr; assay type: functional
Outline: as §1

[21] = Percent of urinary recovery in rats after, oral administration of single 20 mg/kg dose in solution (N,range); assay type: ADME, organism-based; design: dose 20 mg/kg, route oral; details: rat, urine, read-out: Recovery
Outline: (§2)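 Male Wistar rats (200-300 g), jugular-cannulated, upper GI emptied by light cycle; 20 mg/kg in saline (6 mg/mL) sc or orally. Urine collected in wire-bottom cages, assayed by B. subtilis agar well method. Mean ± SD recovery with N and range; bioavailability = oral over mean sc recovery.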

[22] = Mean plasma levels in rats at a time 5 min after iv administration of 100 mg/kg of probenecid 5 min prior to test compound; assay type: ADME, organism-based; design: dose 100 mg/kg, route intravenous; details: rat, read-out: Plasma level
Outline: (§3)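 Rats, jugular vein cannulated (two per group), test compound iv 20 mg/kg; probenecid 100 mg/kg iv 5 min before in treated groups. Heparinized plasma sampled at 5, 20, 40 min and 1, 2, 3 h, assayed microbiologically (B. subtilis agar well). AUC 0-3 h in μg min/mL; half-life in min.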

[23] = Oral bioavailability in Rhesus monkey; assay type: ADME, organism-based, Macaca mulatta; details: in vivo
Outline: (§4)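 Rhesus monkeys, adult males, six animals per compound, each given drug orally and iv; fasted overnight. Single 30 mg/kg solution doses, by nasogastric tube (in water) or saphenous vein (in isotonic lactated Ringer). Plasma sampled at intervals, frozen at -70 °C, antibacterial activity by microbiological assay. AUC in μg min/mL; oral bioavailability from oral vs iv AUC.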

[24] = Mean plasma levels in rats 40 min after iv administration of 100 mg/kg of probenecid 5 min prior to test compound; assay type: ADME, organism-based; design: dose 100 mg/kg, route intravenous; details: rat, read-out: Plasma level
Outline: as §3

in vivo = details: rat
[25] = Mean plasma levels in rats 3h after intravenous administration of 20 mg/kg of compound; assay type: ADME, organism-based; design: dose 20 mg/kg, route intravenous; details: rat, read-out: Plasma level
Outline: as §3

[26] = dose in urine (24-h urine excretion) in female mongrel dogs after, iv administration of single 15 mg/kg dose; assay type: ADME, organism-based, Canis lupus familiaris; design: dose 15 mg/kg, route intravenous; details: dog
Outline: (§5)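 Female mongrel dogs (n=6), bladder catheter; urine collected at intervals after single 15 mg/kg iv or oral solution dose, frozen; antibiotic activity by disk-plate agar diffusion against E. coli MB 3804 with standards in pH 6.0 buffer; percent of dose recovered in urine.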

[27] = Area under plasma concentration vs time curve observed in Rhesus monkeys after, iv administration of single 30 mg/kg dose; assay type: ADME, organism-based, Macaca mulatta; design: dose 30 mg/kg, route intravenous; details: rhesus monkey
Outline: as §4

Canis familiaris [28] = assay: Area under plasma concentration vs time curve observed in female mongrel dogs after, oral administration of single 15 mg/kg dose; assay type: ADME, organism-based, Canis lupus familiaris; design: dose 15 mg/kg, route oral; details: dog, in vivo
Outline: (§6)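 Six female mongrel dogs (14-23 kg) fasted overnight, bladder catheterized; single 15 mg/kg solution doses by stomach tube (in water, total 500 mL) or cephalic vein (saline or pH 6.0 NaCl/phosphate/acetate buffer). Plasma sampled at intervals; activity by disk-plate agar diffusion against E. coli MB 3804, standards in dog serum or buffer. AUC μg min/mL, mean ± SEM; BA from iv vs po AUC and urinary recovery.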

[29] = Area under plasma concentration vs time curve observed in rats for 0-3 h; assay type: ADME; design: time < 3 hr; details: rat
Outline: as §3

[30] = Mean plasma levels in rats 20 min after iv administration of 100 mg/kg of probenecid 5 min prior to test compound; assay type: ADME, organism-based; design: dose 100 mg/kg, route intravenous; details: rat, read-out: Plasma level
Outline: as §3

[31] = dose in urine (24-h urine excretion) in female mongrel dogs after, oral administration of single 15 mg/kg dose; assay type: ADME, organism-based, Canis lupus familiaris; design: dose 15 mg/kg, route oral; details: dog
Outline: as §5

[32] = Bioavailability in rat; assay type: ADME, organism-based; details: in vivo
Outline: as §2

[33] = Percent of urinary recovery in rats after, sc administration of single 20 mg/kg dose in solution (N,range); assay type: ADME, organism-based; design: dose 20 mg/kg, route subcutaneous; details: rat, urine, read-out: Recovery
Outline: as §2

Canis familiaris [34] = assay: Area under plasma concentration vs time curve observed in female mongrel dogs after, iv administration of single 15 mg/kg dose; assay type: ADME, organism-based, Canis lupus familiaris; design: dose 15 mg/kg, route intravenous; details: dog, in vivo
Outline: as §6

[35] = Area under plasma concentration vs time curve observed in Rhesus monkeys after oral administration of single 30 mg/kg dose; assay type: ADME, organism-based, Macaca mulatta; design: dose 30 mg/kg, route oral; details: rhesus monkey
Outline: as §4

[36] = Mean plasma levels in rats 2 hr after iv administration of 100 mg/kg of probenecid 5 min prior to test compound; assay type: ADME, organism-based; design: dose 100 mg/kg, route intravenous; details: rat, read-out: Plasma level
Outline: as §3

[37] = Half-life of the compound; assay type: ADME
Outline: as §3

[38] = Mean plasma levels in rats 1 hr after iv administration of 100 mg/kg of probenecid 5 min prior to test compound; assay type: ADME, organism-based; design: dose 100 mg/kg, route intravenous; details: rat, read-out: Plasma level
Outline: as §3

Structure (SMILES): N[C@@H](C(=O)N[C@@H]1C(=O)N2C(C(=O)O)=C(Cl)CS[C@H]12)c1ccccc1 [CEFACLOR ANHYDROUS]
- MIC (Streptococcus pneumoniae [1]): 2 µg/mL (≈ 5.44 µM)
- MIC (Staphylococcus aureus [2]): 16 µg/mL (≈ 43.5 µM)
- MIC (Staphylococcus aureus [3]): 1 µg/mL (≈ 2.72 µM)
- MIC (Klebsiella aerogenes): 16 µg/mL (≈ 43.5 µM)
- MIC (Streptococcus pneumoniae [4]): 0.5 µg/mL (≈ 1.36 µM)
- MIC (Klebsiella pneumoniae): 1 µg/mL (≈ 2.72 µM)
- MIC (Staphylococcus aureus [5]): 64 µg/mL (≈ 174 µM)
- ED50 (Mus musculus [6]): 1.25 mg/kg
- MIC [7]: 8 µg/mL (≈ 21.8 µM)
- ED50 (Mus musculus [8]): 1.25 mg/kg
- MIC [9]: 4 µg/mL (≈ 10.9 µM)
- MIC (Staphylococcus aureus [10]): 1 µg/mL (≈ 2.72 µM)
- MIC [11]: 1 µg/mL (≈ 2.72 µM)
- MIC [12]: 4 µg/mL (≈ 10.9 µM)
- ED50 (Mus musculus [13]): 10.7 mg/kg
- MIC (Streptococcus pyogenes [14]): 0.25 µg/mL (≈ 0.68 µM)
- bioavailability [15]: 76%
- ED50 (Mus musculus [16]): 1.36 mg/kg
- MIC (Escherichia coli): 1 µg/mL (≈ 2.72 µM)
- ED50 (Mus musculus [17]): 1.32 mg/kg
- MIC (Salmonella): 0.5 µg/mL (≈ 1.36 µM)
- MIC (Streptococcus pyogenes [18]): 0.25 µg/mL (≈ 0.68 µM)
- MIC [19]: 2 µg/mL (≈ 5.44 µM)
- ED50 (Mus musculus [20]): 11.5 mg/kg

Structure (SMILES): CC1(C)S[C@@H]2[C@H](NC(=O)COc3ccccc3)C(=O)N2[C@H]1C(=O)O [PENICILLIN V]
- dose excreted [21]: 2.6%
- MIC (Streptococcus pneumoniae [1]): 0.02 µg/mL (≈ 0.0571 µM)
- MIC (Staphylococcus aureus [2]): 32 µg/mL (≈ 91.3 µM)
- MIC (Staphylococcus aureus [3]): 0.06 µg/mL (≈ 0.171 µM)
- concentration at 5 min [22]: 59000 ng/mL
- MIC (Klebsiella aerogenes): > 128 µg/mL
- bioavailability [23]: 5.5%
- concentration at 40 min [24]: 14100 ng/mL
- MIC (Streptococcus pneumoniae [4]): 16 µg/mL (≈ 45.7 µM)
- MIC (Klebsiella pneumoniae): > 128 µg/mL
- MIC (Staphylococcus aureus [5]): 16 µg/mL (≈ 45.7 µM)
- bioavailability (in vivo): 34%
- ED50 (Mus musculus [6]): 0.62 mg/kg
- MIC [7]: 0.125 µg/mL (≈ 0.357 µM)
- ED50 (Mus musculus [8]): 0.16 mg/kg
- concentration at 3 h [25]: < 300 ng/mL
- MIC [9]: 0.06 µg/mL (≈ 0.171 µM)
- MIC (Staphylococcus aureus [10]): 0.04 µg/mL (≈ 0.114 µM)
- MIC [11]: 64 µg/mL (≈ 183 µM)
- MIC [12]: > 128 µg/mL
- dose excreted [26]: 32%
- AUC [27]: 43000 ng·h/mL
- ED50 (Mus musculus [13]): 2.8 mg/kg
- AUC (Canis familiaris [28]): 3000 ng·h/mL
- MIC (Streptococcus pyogenes [14]): 0.06 µg/mL (≈ 0.171 µM)
- AUC at 3 h [29]: 32000 ng·h/mL
- bioavailability [15]: 29%
- concentration at 20 min [30]: 30400 ng/mL
- dose excreted [31]: 4.9%
- bioavailability [32]: 11.6%
- ED50 (Mus musculus [16]): 0.5 mg/kg
- dose excreted [33]: 22.5%
- AUC (Canis familiaris [34]): 25300 ng·h/mL
- MIC (Escherichia coli): > 128 µg/mL
- AUC [35]: 2330 ng·h/mL
- concentration at 2 h [36]: 800 ng/mL
- ED50 (Mus musculus [17]): 0.04 mg/kg
- half-life [37]: 19.4 min
- MIC (Salmonella): > 128 µg/mL
- MIC (Streptococcus pyogenes [18]): 0.06 µg/mL (≈ 0.171 µM)
- concentration at 1 h [38]: 6800 ng/mL
- MIC [19]: > 128 µg/mL
- ED50 (Mus musculus [20]): 2.1 mg/kg
